Experimental data from paper PMC5629310 (Journal of Arthropod-Borne Diseases, 2017).
Read-outs that look alike come from different tables or passages of the source.

Assays:
[1] = system: Leishmania major promastigotes (vaccine strain MRHO/IR/75/ER); settings: read-out: Anti-promastigote activity IC50; L. major promastigotes; previous compounds 1a-b; ref Tahghighi et al. 2013; cited from earlier work
[2] = system: amastigote form of L. major in murine peritoneal macrophages; settings: previous compounds 1a-b; result in words; ref Tahghighi et al. 2013; cited from earlier work
[3] = system: mouse peritoneal macrophages; settings: read-out: Cytotoxicity CC50, previous compounds 1a-b, ref Tahghighi et al. 2013; cited from earlier work
[4] = system: Leishmania major promastigotes (vaccine strain MRHO/IR/75/ER); test: Antileishmanial activity against Leishmania major promastigotes; type: cell-based; settings: for IC50: Leishmania major, 24 h, read-out: Anti-promastigote activity IC50
[5] = Toxicity against macrophages; type: cell-based, mouse; settings: BALB/c, mouse, mouse peritoneal macrophages
Summary of the method: (§1)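 BALB/c peritoneal macrophages, collected by PBS lavage, were kept in RPMI 1640 with 10% heat-inactivated FBS, 2mM glutamine and penicillin/streptomycin. Cells were seeded at 2×10^5/well and allowed to adhere. Medium was replaced with a graded series of test compound for 24 h at 37 °C, 5% CO2, with a DMSO negative control. Viability was read by MTT. Two independent experiments were run in triplicate, and CC50 was taken by linear regression.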

[6] = system: mouse peritoneal macrophages; test: Toxicity against macrophages; type: cell-based; settings: CC50 macrophages / IC50 promastigotes
Summary of the method: as §1

Structure (SMILES) | IC50 [1] | Number of intracellular amastigotes per macrophage, percentage of macrophage infectivity and infectivity index compared with control group [2] | CC50 [3] | fold more potent than 5-nitrofuran counterpart 1a ([4]; promastigote IC50, 1b versus 1a) | IC50 [4] | CC50 at 24 h [5] | SI (selectivity index CC50/IC50) [6]
O=[N+]([O-])c1ccc(-c2nnc(NCCCO)s2)o1 [Compound 1a, 3-(5-(5-nitrofuran-2-yl)-1,3,4-thiadiazol-2-ylamino) propan-1-ol] | 18 ± 0.2 µM | decreased | 62.3 µM | – | – | – | –
O=[N+]([O-])c1ccc(-c2nnc(NCCCO)s2)s1 [Compound 1b, 3-(5-(5-nitrothiophen-2-yl)-1,3,4-thiadiazol-2-ylamino) propan-1-ol] | 3 ± 0.41 µM | decreased | 42.2 µM | 6 fold | – | – | –
O=[N+]([O-])c1ccc(-c2nnc(N3CCC(O)CC3)s2)o1 [Compound 5a, 1-(5-(5-nitrofuran-2-yl)-1,3,4-thiadiazol-2-yl)piperidin-4-ol] | – | – | – | – | 68.9 ± 0.107 µM | 78.5 µM | 1.14
O=[N+]([O-])c1ccc(-c2nnc(N3CCC(O)CC3)s2)s1 [Compound 5b, 1-(5-(5-nitrothiophen-2-yl)-1,3,4-thiadiazol-2-yl)piperidin-4-ol] | – | – | – | – | 27 ± 0.12 µM | 63.6 µM | 2.35
OC(Cn1cncn1)(Cn1cncn1)c1ccc(F)cc1F [Fluconazole, reference compound] | – | – | – | – | 941.1 ± 4.98 µM | – | –
